In ChEMBL document CHEMBL1255376, “Comparative surveillance study of telavancin activity against recently collected gram-positive clinical isolates from across the United States” (2008):
Values after ≈ are worked out from the molar mass of the structure shown.

How the values were obtained:
Assay type in all cases: functional
[1] = system: Staphylococcus aureus; test: Antibacterial activity against methicillin-susceptible Staphylococcus aureus clinical isolate by broth microdilution method
In short: (§1)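 MICs by CLSI broth microdilution in frozen trays pre-loaded with serial dilutions of each agent. Quality-control strains run in parallel: E. faecalis ATCC 29212 and ATCC 51299, S. aureus ATCC 29213, S. pneumoniae ATCC 49619. Comparator susceptibility categories follow CLSI breakpoints. Methicillin resistance in staphylococci assigned from the oxacillin MIC.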

[2] = system: Staphylococcus aureus; test: Antibacterial activity against methicillin-resistant Staphylococcus aureus clinical isolate by broth microdilution method; in short: as §1
[3] = system: Staphylococcus capitis; test: Antibacterial activity against methicillin-susceptible coagulase-negative Staphylococcus capitis clinical isolate by broth microdilution method; in short: as §1
[4] = system: Staphylococcus cohnii; test: Antibacterial activity against methicillin-susceptible coagulase-negative Staphylococcus cohnii clinical isolate by broth microdilution method; in short: as §1
[5] = system: Staphylococcus epidermidis; test: Antibacterial activity against methicillin-susceptible coagulase-negative Staphylococcus epidermidis clinical isolate by broth microdilution method; in short: as §1
[6] = system: Staphylococcus haemolyticus; test: Antibacterial activity against methicillin-susceptible coagulase-negative Staphylococcus haemolyticus clinical isolate by broth microdilution method; in short: as §1
[7] = system: Staphylococcus hominis; test: Antibacterial activity against methicillin-susceptible coagulase-negative Staphylococcus hominis clinical isolate by broth microdilution method; in short: as §1
[8] = system: Staphylococcus saprophyticus; test: Antibacterial activity against methicillin-susceptible coagulase-negative Staphylococcus saprophyticus clinical isolate by broth microdilution method; in short: as §1
[9] = system: Mammaliicoccus sciuri; test: Antibacterial activity against methicillin-susceptible coagulase-negative Staphylococcus sciuri clinical isolate by broth microdilution method; in short: as §1
[10] = system: Staphylococcus simulans; test: Antibacterial activity against methicillin-susceptible coagulase-negative Staphylococcus simulans clinical isolate by broth microdilution method; in short: as §1
[11] = system: Staphylococcus warneri; test: Antibacterial activity against methicillin-susceptible coagulase-negative Staphylococcus warneri clinical isolate by broth microdilution method; in short: as §1
[12] = system: Staphylococcus xylosus; test: Antibacterial activity against methicillin-susceptible coagulase-negative Staphylococcus xylosus clinical isolate by broth microdilution method; in short: as §1
[13] = system: Staphylococcus; test: Antibacterial activity against methicillin-susceptible coagulase-negative unspeciated Staphylococcus clinical isolate by broth microdilution method; in short: as §1
[14] = system: Staphylococcus capitis; test: Antibacterial activity against methicillin-resistant coagulase-negative Staphylococcus capitis clinical isolate by broth microdilution method; in short: as §1
[15] = system: Staphylococcus cohnii; test: Antibacterial activity against methicillin-resistant coagulase-negative Staphylococcus cohnii clinical isolate by broth microdilution method; in short: as §1
[16] = system: Staphylococcus epidermidis; test: Antibacterial activity against methicillin-resistant coagulase-negative Staphylococcus epidermidis clinical isolate by broth microdilution method; in short: as §1
[17] = system: Staphylococcus haemolyticus; test: Antibacterial activity against methicillin-resistant coagulase-negative Staphylococcus haemolyticus clinical isolate by broth microdilution method; in short: as §1
[18] = system: Staphylococcus hominis; test: Antibacterial activity against methicillin-resistant coagulase-negative Staphylococcus hominis clinical isolate by broth microdilution method; in short: as §1
[19] = system: Staphylococcus saprophyticus; test: Antibacterial activity against methicillin-resistant coagulase-negative Staphylococcus saprophyticus clinical isolate by broth microdilution method; in short: as §1
[20] = system: Mammaliicoccus sciuri; test: Antibacterial activity against methicillin-resistant coagulase-negative Staphylococcus sciuri clinical isolate by broth microdilution method; in short: as §1
[21] = system: Staphylococcus simulans; test: Antibacterial activity against methicillin-resistant coagulase-negative Staphylococcus simulans clinical isolate by broth microdilution method; in short: as §1
[22] = system: Staphylococcus warneri; test: Antibacterial activity against methicillin-resistant coagulase-negative Staphylococcus warneri clinical isolate by broth microdilution method; in short: as §1
[23] = system: Staphylococcus xylosus; test: Antibacterial activity against methicillin-resistant coagulase-negative Staphylococcus xylosus clinical isolate by broth microdilution method; in short: as §1

**Q.** `CCCCCCCCCC(=O)N[C@@H](Cc1c[nH]c2ccccc12)C(=O)N[C@H](CC(N)=O)C(=O)N[C@@H](CC(=O)O)C(=O)N[C@@H]1C(=O)NCC(=O)N[C@@H](CCCN)C(=O)N[C@@H](CC(=O)O)C(=O)N[C@H](C)C(=O)N[C@@H](CC(=O)O)C(=O)NCC(=O)N[C@H](CO)C(=O)N[C@@H]([C@H](C)CC(=O)O)C(=O)N[C@@H](CC(=O)c2ccccc2N)C(=O)O[C@@H]1C` was tested. Which MIC50 [1] did it give?
**A.** Its MIC50 is 0.5 µg/mL (≈ 0.309 µM).

**Q.** And the MIC90 [1]?
**A.** Its MIC90 is 0.5 µg/mL (≈ 0.309 µM).

**Q.** And the MIC50 [2]?
**A.** Its MIC50 is 0.5 µg/mL (≈ 0.309 µM).

**Q.** What about the MIC90 [2] of the same compound?
**A.** Its MIC90 is 0.5 µg/mL (≈ 0.309 µM).

**Q.** What about the MIC50 [3] of the same compound?
**A.** Its MIC50 is 0.5 µg/mL (≈ 0.309 µM).

**Q.** And the MIC90 [3]?
**A.** The MIC90 was 1 µg/mL (≈ 0.617 µM).

**Q.** What about the MIC50 [4] of the same compound?
**A.** The MIC50 was 0.5 µg/mL (≈ 0.309 µM).

**Q.** What about the MIC90 [4] of the same compound?
**A.** Its MIC90 is 1 µg/mL (≈ 0.617 µM).

**Q.** What about the MIC50 [5] of the same compound?
**A.** The MIC50 was 0.5 µg/mL (≈ 0.309 µM).

**Q.** What about the MIC90 [5] of the same compound?
**A.** Its MIC90 is 1 µg/mL (≈ 0.617 µM).

**Q.** What about the MIC50 [6] of the same compound?
**A.** The MIC50 was 0.5 µg/mL (≈ 0.309 µM).

**Q.** And the MIC90 [6]?
**A.** The MIC90 was 1 µg/mL (≈ 0.617 µM).

**Q.** What about the MIC50 [7] of the same compound?
**A.** Its MIC50 is 0.5 µg/mL (≈ 0.309 µM).

**Q.** And the MIC90 [7]?
**A.** The MIC90 was 1 µg/mL (≈ 0.617 µM).

**Q.** What about the MIC50 [8] of the same compound?
**A.** The MIC50 was 0.5 µg/mL (≈ 0.309 µM).

**Q.** And the MIC90 [8]?
**A.** Its MIC90 is 1 µg/mL (≈ 0.617 µM).

**Q.** What about the MIC50 [9] of the same compound?
**A.** The MIC50 was 0.5 µg/mL (≈ 0.309 µM).

**Q.** What about the MIC90 [9] of the same compound?
**A.** Its MIC90 is 1 µg/mL (≈ 0.617 µM).

**Q.** What about the MIC50 [10] of the same compound?
**A.** The MIC50 was 0.5 µg/mL (≈ 0.309 µM).

**Q.** And the MIC90 [10]?
**A.** The MIC90 was 1 µg/mL (≈ 0.617 µM).

**Q.** And the MIC50 [11]?
**A.** The MIC50 was 0.5 µg/mL (≈ 0.309 µM).

**Q.** What about the MIC90 [11] of the same compound?
**A.** The MIC90 was 1 µg/mL (≈ 0.617 µM).

**Q.** And the MIC50 [12]?
**A.** Its MIC50 is 0.5 µg/mL (≈ 0.309 µM).

**Q.** And the MIC90 [12]?
**A.** Its MIC90 is 1 µg/mL (≈ 0.617 µM).

**Q.** And the MIC50 [13]?
**A.** Its MIC50 is 0.5 µg/mL (≈ 0.309 µM).

**Q.** And the MIC90 [13]?
**A.** Its MIC90 is 1 µg/mL (≈ 0.617 µM).

**Q.** And the MIC50 [14]?
**A.** The MIC50 was 0.5 µg/mL (≈ 0.309 µM).

**Q.** What about the MIC90 [14] of the same compound?
**A.** The MIC90 was 1 µg/mL (≈ 0.617 µM).

**Q.** And the MIC50 [15]?
**A.** Its MIC50 is 0.5 µg/mL (≈ 0.309 µM).

**Q.** What about the MIC90 [15] of the same compound?
**A.** The MIC90 was 1 µg/mL (≈ 0.617 µM).

**Q.** What about the MIC50 [16] of the same compound?
**A.** The MIC50 was 0.5 µg/mL (≈ 0.309 µM).

**Q.** And the MIC90 [16]?
**A.** Its MIC90 is 1 µg/mL (≈ 0.617 µM).

**Q.** And the MIC50 [17]?
**A.** Its MIC50 is 0.5 µg/mL (≈ 0.309 µM).

**Q.** What about the MIC90 [17] of the same compound?
**A.** Its MIC90 is 1 µg/mL (≈ 0.617 µM).

**Q.** What about the MIC50 [18] of the same compound?
**A.** The MIC50 was 0.5 µg/mL (≈ 0.309 µM).

**Q.** And the MIC90 [18]?
**A.** Its MIC90 is 1 µg/mL (≈ 0.617 µM).

**Q.** And the MIC50 [19]?
**A.** Its MIC50 is 0.5 µg/mL (≈ 0.309 µM).

**Q.** And the MIC90 [19]?
**A.** Its MIC90 is 1 µg/mL (≈ 0.617 µM).

**Q.** And the MIC50 [20]?
**A.** The MIC50 was 0.5 µg/mL (≈ 0.309 µM).

**Q.** What about the MIC90 [20] of the same compound?
**A.** Its MIC90 is 1 µg/mL (≈ 0.617 µM).

**Q.** And the MIC50 [21]?
**A.** Its MIC50 is 0.5 µg/mL (≈ 0.309 µM).

**Q.** What about the MIC90 [21] of the same compound?
**A.** Its MIC90 is 1 µg/mL (≈ 0.617 µM).

**Q.** And the MIC50 [22]?
**A.** Its MIC50 is 0.5 µg/mL (≈ 0.309 µM).

**Q.** And the MIC90 [22]?
**A.** The MIC90 was 1 µg/mL (≈ 0.617 µM).

**Q.** What about the MIC50 [23] of the same compound?
**A.** The MIC50 was 0.5 µg/mL (≈ 0.309 µM).
